From ChEMBL document CHEMBL4330063, “New naphthopyran analogues of LY290181 as potential tumor vascular-disrupting agents” (Eur J Med Chem, 2019)
Calls of active or inactive are those of the source. The calls are words filed in the database; no cut-off is given here.

Tests used:
Tubulin (Sus scrofa) = Tubulin (Sus scrofa) (UniProt P02554+P02550); assay: Inhibition of porcine brain tubulin polymerization at 10 uM after 2 hrs relative to control
Procedure, shortened: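 In a brief single-concentration run, purified tubulin polymerization was measured at 10 µM and expressed as percent of vehicle-treated controls.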

518A2 = assay: Antiproliferative activity against human 518A2 cells after 72 hrs by MTT assay; type: functional, cell-based; details: for IC50: 518A2, 72 h
Procedure, shortened: (§1)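 MTT read-out after 72 h of continuous exposure. Viability is expressed as percentage of viable cells relative to untreated controls. IC50 comes from dose-response curves. Values are means±SD of four independent experiments (two for some entries). DMSO was below 1%, with vehicle controls at equal DMSO. Precipitation was excluded spectrometrically and microscopically.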

HT-29 [1] = assay: Antiproliferative activity against human HT-29 cells after 72 hrs by MTT assay; type: functional, cell-based; details: HT-29, 72 h; procedure, shortened: as §1
A2780 = assay: Antiproliferative activity against human A2780 cells after 72 hrs by SRB assay; type: functional, cell-based; details: A2780, 72 h
Procedure, shortened: (§2)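 Ovarian A2780 and cisplatin-resistant A2780cis cells were exposed for 72 h and stained with SRB. IC50 comes from dose-response curves, as means±SD of three independent experiments. Final DMSO was below 1%, with matched vehicle controls.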

[2] = Antiproliferative activity against human A2780cis cells after 72 hrs by SRB assay; type: functional, cell-based; procedure, shortened: as §2
HT-29 [3] = assay: Cell cycle arrest in human HT-29 cells assessed as accumulation of cells at sub G1 phase at 100 nM after 24 hrs by propidium iodide staining-based flow cytometric analysis (reference value: 1.2 +/- 0.3%); type: functional
HT-29 [4] = assay: Cell cycle arrest in human HT-29 cells assessed as accumulation of cells at sub G1 phase at 250 nM after 24 hrs by propidium iodide staining-based flow cytometric analysis (reference value: 1.2 +/- 0.3%); type: functional
HT-29 [5] = assay: Cell cycle arrest in human HT-29 cells assessed as accumulation of cells at sub G1 phase at 350 nM after 24 hrs by propidium iodide staining-based flow cytometric analysis (reference value: 1.2 +/- 0.3%); type: functional
HT-29 [6] = assay: Cell cycle arrest in human HT-29 cells assessed as accumulation of cells at G1 phase at 100 nM after 24 hrs by propidium iodide staining-based flow cytometric analysis (reference value: 75.1 +/- 1.1%); type: functional
HT-29 [7] = assay: Cell cycle arrest in human HT-29 cells assessed as accumulation of cells at G1 phase at 250 nM after 24 hrs by propidium iodide staining-based flow cytometric analysis (reference value: 75.1 +/- 1.1%); type: functional
HT-29 [8] = assay: Cell cycle arrest in human HT-29 cells assessed as accumulation of cells at G1 phase at 350 nM after 24 hrs by propidium iodide staining-based flow cytometric analysis (reference value: 75.1 +/- 1.1%); type: functional
HT-29 [9] = assay: Cell cycle arrest in human HT-29 cells assessed as accumulation of cells at S phase at 100 nM after 24 hrs by propidium iodide staining-based flow cytometric analysis (reference value: 12.3 +/- 0.4%); type: functional
HT-29 [10] = assay: Cell cycle arrest in human HT-29 cells assessed as accumulation of cells at S phase at 250 nM after 24 hrs by propidium iodide staining-based flow cytometric analysis (reference value: 12.3 +/- 0.4%); type: functional
HT-29 [11] = assay: Cell cycle arrest in human HT-29 cells assessed as accumulation of cells at S phase at 350 nM after 24 hrs by propidium iodide staining-based flow cytometric analysis (reference value: 12.3 +/- 0.4%); type: functional
HT-29 [12] = assay: Cell cycle arrest in human HT-29 cells assessed as accumulation of cells at G2/M phase at 100 nM after 24 hrs by propidium iodide staining-based flow cytometric analysis (reference value: 11.4 +/- 1.4%); type: functional
HT-29 [13] = assay: Cell cycle arrest in human HT-29 cells assessed as accumulation of cells at G2/M phase at 250 nM after 24 hrs by propidium iodide staining-based flow cytometric analysis (reference value: 11.4 +/- 1.4%); type: functional
HT-29 [14] = assay: Cell cycle arrest in human HT-29 cells assessed as accumulation of cells at G2/M phase at 350 nM after 24 hrs by propidium iodide staining-based flow cytometric analysis (reference value: 11.4 +/- 1.4%); type: functional
Chorioallantoic membrane [15] = assay: Antiangiogenic activity in Leghorn chicken embryo chorioallantoic membrane assessed as induction of hemorrhages at 2.5 nmol after 24 hrs by light microscopic analysis; type: functional, tissue-based; details: Gallus gallus
Procedure, shortened: (§3)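 Fertilized chicken eggs, CAM assay. Compound was applied topically into a small silicon foil ring placed on the CAM. The membrane and its extraembryonal blood vessels were monitored over 24 h, with observations at 6 h and 24 h post application.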

Chorioallantoic membrane [16] = assay: Antiangiogenic activity in Leghorn chicken embryo chorioallantoic membrane assessed as disruption of bigger blood vessels at 2.5 nmol after 6 hrs by light microscopic analysis; type: functional, tissue-based; details: Gallus gallus; procedure, shortened: as §3
Chorioallantoic membrane [17] = assay: Antiangiogenic activity in Leghorn chicken embryo chorioallantoic membrane assessed as induction of corrosion at 2.5 nmol after 24 hrs by light microscopic analysis; type: functional, tissue-based; details: Gallus gallus; procedure, shortened: as §3
Chorioallantoic membrane [18] = assay: Antiangiogenic activity in Leghorn chicken embryo chorioallantoic membrane assessed as effect on blood vessel length at 2.5 nmol after 6 hrs by light microscopic analysis; type: functional, tissue-based; details: Gallus gallus; procedure, shortened: as §3
Chorioallantoic membrane [19] = assay: Antiangiogenic activity in Leghorn chicken embryo chorioallantoic membrane assessed as reduction in blood vessel area at 2.5 nmol after 6 hrs by light microscopic analysis relative to control; type: functional, tissue-based; details: Gallus gallus
Procedure, shortened: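 The CAM assay was run with topical application into a silicon foil ring atop the CAM of fertilized chicken eggs. Area covered by blood vessels was quantified by fractal analysis relative to control.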

DLD-1 = assay: Antiproliferative activity against human DLD1 cells after 72 hrs by MTT assay; type: functional, cell-based; details: DLD-1, 72 h; procedure, shortened: as §1
EA.hy 926 = assay: Antiproliferative activity against human EAhy926 cells after 72 hrs by MTT assay; type: functional, cell-based; details: EA.hy 926, 72 h; procedure, shortened: as §1
PANC-1 = assay: Antiproliferative activity against human PANC1 cells after 72 hrs by MTT assay; type: functional, cell-based; details: PANC-1, 72 h; procedure, shortened: as §1
HCT-116 = assay: Antiproliferative activity against human HCT116 cells after 72 hrs by MTT assay; type: functional, cell-based; details: HCT-116, 72 h; procedure, shortened: as §1
[20] = Antiproliferative activity against human KB-V1/Vbl cells after 72 hrs by MTT assay; type: functional, cell-based; procedure, shortened: as §1
[21] = Antiproliferative activity against human MCF7/Topo cells after 72 hrs by MTT assay; type: functional, cell-based; procedure, shortened: as §1
[22] = Solubility in tween80/ethanol (1:1) solution; type: physicochemical

Chain of Tubulin (Sus scrofa) (P02550 whole entry, looked up): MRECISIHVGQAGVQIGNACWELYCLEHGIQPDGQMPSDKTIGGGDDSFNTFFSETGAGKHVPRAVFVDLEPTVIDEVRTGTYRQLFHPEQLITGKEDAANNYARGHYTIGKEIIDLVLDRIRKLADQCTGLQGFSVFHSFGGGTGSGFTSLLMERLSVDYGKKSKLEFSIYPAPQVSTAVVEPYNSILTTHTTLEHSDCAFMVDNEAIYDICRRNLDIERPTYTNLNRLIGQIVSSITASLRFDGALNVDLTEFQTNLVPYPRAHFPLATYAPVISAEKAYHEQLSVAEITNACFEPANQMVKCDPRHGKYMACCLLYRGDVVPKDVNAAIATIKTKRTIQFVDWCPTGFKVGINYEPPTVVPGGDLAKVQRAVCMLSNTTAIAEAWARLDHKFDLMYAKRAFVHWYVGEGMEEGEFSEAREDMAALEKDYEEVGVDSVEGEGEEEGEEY
Chain of Tubulin (Sus scrofa) (P02554 whole entry, looked up): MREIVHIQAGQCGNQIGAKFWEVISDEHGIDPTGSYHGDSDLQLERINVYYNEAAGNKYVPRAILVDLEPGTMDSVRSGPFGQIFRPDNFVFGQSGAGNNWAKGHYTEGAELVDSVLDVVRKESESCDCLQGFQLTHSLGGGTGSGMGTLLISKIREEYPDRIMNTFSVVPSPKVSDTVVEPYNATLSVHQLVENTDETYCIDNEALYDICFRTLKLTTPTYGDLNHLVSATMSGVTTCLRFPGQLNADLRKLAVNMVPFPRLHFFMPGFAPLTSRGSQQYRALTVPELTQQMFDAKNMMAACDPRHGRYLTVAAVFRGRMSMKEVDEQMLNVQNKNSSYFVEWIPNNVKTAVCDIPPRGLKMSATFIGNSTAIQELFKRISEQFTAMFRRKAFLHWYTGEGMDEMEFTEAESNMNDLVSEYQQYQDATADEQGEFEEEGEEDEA

For `N#CC1=C(N)Oc2c(ccc3ccccc23)C1c1ccc(Cl)c(F)c1` (stereo not given), the inhibition (Tubulin (Sus scrofa)) was 44.1%, the Activity (518A2) was “Dose-dependent effect” and the IC50 (518A2) was 425 nM. It also gave an IC50 (HT-29 [1]) of 172 nM, an IC50 (A2780) of 48.5 nM and an IC50 [2] of 57.3 nM. It also gave an Activity (HT-29 [3]) of 9.3%, an Activity (HT-29 [4]) of 25% and an Activity (HT-29 [5]) of 27%. It also gave an Activity (HT-29 [6]) of 56%, an Activity (HT-29 [7]) of 15.4% and an Activity (HT-29 [8]) of 21%. It also gave an Activity (HT-29 [9]) of 14.7%, an Activity (HT-29 [10]) of 9.4% and an Activity (HT-29 [11]) of 14.9%. For the same molecule, the Activity (HT-29 [12]) was 20.5%, the Activity (HT-29 [13]) was 50.4% and the Activity (HT-29 [14]) was 34%.
For `COc1ccc(/C=C\c2cc(OC)c(OC)c(OC)c2)cc1O`, the Activity (Chorioallantoic membrane [15]) was “Active”, the Activity (Chorioallantoic membrane [16]) was “Active” and the Activity (Chorioallantoic membrane [17]) was “Active”. The Activity (Chorioallantoic membrane [18]) was “Active” and the Activity (Chorioallantoic membrane [19]) was “Active”.
For `COc1c(I)cc(C2C(C#N)=C(N)Oc3c2ccc2ccccc32)cc1I` (stereo not given), the Activity (518A2) was “Dose-dependent effect”, the IC50 (518A2) was 37.1 nM and the IC50 (HT-29 [1]) was 45.2 nM. For the same molecule, the IC50 (A2780) was 16.4 nM, the IC50 [2] was 18.2 nM and the IC50 (DLD-1) was 15 nM. It also gave an IC50 (EA.hy 926) of 17.9 nM, an IC50 (PANC-1) of 13.1 nM and an IC50 (HCT-116) of 29.5 nM. The IC50 [20] was 16.5 nM, the IC50 [21] was 22.8 nM and the solubility [22] was “Insoluble”.
